Where “and” joins values, the source holds several entries; their conditions need not be identical. Equal values may be shown once.

Experiment [1] is filed under the species Canis familiaris. Briefly: In vitro electrophysiological evaluation in canine cardiac ventricular muscle reported as % change for the functional refractory period (FRP) at 10 uM at concentration range of 0.1-100 uM. Also noted: species or system Canis lupus familiaris, Muscle tissue. The procedure, abridged: (§1)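 Canine right ventricle and papillary muscle strips in oxygenated Tyrode's solution, fitted with stimulating and recording electrodes. The extra-stimulus conduction-interval method was adapted for in vitro use. FRP and CT were read from a conduction-interval curve before and after various compound concentrations, and expressed as percent change from control. Compounds were taken from 10 mM deionized-water stock into Tyrode's. Each strip was used once as its own control.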

For experiment [2], the species on record is Canis familiaris. Briefly: In vitro electrophysiological evaluation in canine cardiac Purkinje fibres reported as maximum percent change Vmax concentration range of 0.1-100 uM; Minimal (<10% decrease or increase in V max). In kind it is functional. Conditions: Canis lupus familiaris; Purkinje fiber. In outline:
(§2)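 Canine cardiac Purkinje fibres, intracellular microelectrode recording, paced at a basic cycle length of 1 s. APD95 and Vmax read simultaneously. Compound: 10 mM stock in deionized water, diluted into Tyrode's solution, tested over the stated concentration range. Each fibre used once as its own control. Result is % change from control, given at 10 µM or as the maximum with its concentration. M = <10% decrease or an increase in Vmax.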

For experiment [3], the species on record is Canis familiaris. Kind of experiment: In vitro electrophysiological evaluation in canine cardiac Purkinje fibres reported as percent change Vmax at 10 uM at concentration range of 1-100 uM. Conditions: Canis lupus familiaris, Purkinje fiber. In kind it is functional. In outline: as §2
For experiment [4], the species on record is Canis familiaris. Briefly: In vitro electrophysiological evaluation in canine cardiac Purkinje fibres reported as percent change Vmax at 10 uM at concentration range of 0.1-100 uM; Minimal (<10% decrease or increase in V max). The format is functional, organism-based. Conditions: Canis lupus familiaris, Purkinje fiber. In outline: as §2
The species entered for experiment [5] is Canis familiaris. Kind of experiment: In vitro electrophysiological evaluation in canine cardiac ventricular muscle reported as maximum % change for conduction time(CT) at 0.1-100 uM concentration range; concentration at which it occurred is 100 uM. The format is functional, Canis lupus familiaris, Muscle tissue.
Experiment [6] is filed under the species Canis familiaris. Kind of experiment: (§3) In vitro electrophysiological activity in canine cardiac occurred is 100 uM. The format is functional, Canis lupus familiaris, Heart.
For experiment [7], the species on record is Canis familiaris. Kind of experiment: In vitro electrophysiological evaluation in canine cardiac occurred is 100 uM. Conditions: Canis lupus familiaris; Heart. The format is functional.
For experiment [8], the species on record is Canis familiaris. Described as §3. In kind it is functional, Canis lupus familiaris, Heart. The source holds these as a separate data set.
Experiment [9] is filed under the species Canis familiaris. Briefly: In vitro electrophysiological evaluation in canine cardiac ventricular muscle reported as maximum % change for functional refractory period (FRP) at 0.1-100 uM concentration range; concentration at which it occurred is 10 uM. Also noted: species or system Canis lupus familiaris, Muscle tissue. In outline: as §1
The species named for experiment [10] is Canis familiaris. Kind of experiment: In vitro electrophysiological evaluation in canine cardiac Purkinje fibres reported as % change for action potential duration at a concentration of 10 uM. The format is functional, Canis lupus familiaris, Purkinje fiber. The procedure, abridged:
as §2

The species named for experiment [11] is Canis familiaris. Kind of experiment: In vitro electrophysiological evaluation in canine cardiac Purkinje fibres reported as % change for action potential duration at 10 uM at 1-100 uM concentration range. In kind it is functional, Canis lupus familiaris, Purkinje fiber. In outline: as §2
Experiment [12] is filed under the species Canis familiaris. Kind of experiment: In vitro electrophysiological evaluation in canine cardiac Purkinje fibres reported as percent change Vmax at 10 uM at concentration range of 1-100 uM; Minimal (<10% decrease or increase in V max). The format is functional. Conditions: Canis lupus familiaris, Purkinje fiber. In outline: as §2
The species entered for experiment [13] is Canis familiaris. Briefly: In vitro electrophysiological evaluation in canine cardiac ventricular muscle reported as % change for conduction time(CT) at 10 uM at 0.1-100 uM concentration range; Minimal (<10% decrease or increase in CT). In kind it is functional, Canis lupus familiaris, Muscle tissue.
For experiment [14], the species on record is Canis familiaris. Briefly: In vitro electrophysiological activity in canine cardiac occurred is 100 uM. The format is functional, Canis lupus familiaris, Heart.
Experiment [15] is filed under the species Canis familiaris. Kind of experiment: In vitro electrophysiological evaluation in canine cardiac ventricular muscle reported as maximum % change for conduction time(CT) at […] concentration range; Minimal (<10% decrease or increase in CT). In kind it is functional, Canis lupus familiaris, Muscle tissue. The procedure, abridged:
as §1

The species named for experiment [16] is Canis familiaris. Kind of experiment: In vitro electrophysiological evaluation in canine cardiac Purkinje fibres reported as maximum percent change Vmax concentration range of 1-100 uM; Minimal (<10% decrease or increase in V max). The format is functional. Conditions: Canis lupus familiaris; Purkinje fiber. The procedure, abridged:
as §2

Experiment [17] is filed under the species Canis familiaris. Briefly: In vitro electrophysiological evaluation in canine cardiac occurred is 100 uM. The format is functional. Conditions: Canis lupus familiaris; Heart.
The species entered for experiment [18] is Canis familiaris. Kind of experiment: In vitro electrophysiological evaluation in canine cardiac ventricular muscle reported as maximum % change for functional refractory period (FRP) at 0.1-100 uM concentration range; concentration at which it occurred is 100 uM. Also noted: species or system Canis lupus familiaris, Muscle tissue. In outline: as §1
For experiment [19], the species on record is Canis familiaris. Kind of experiment: In vitro electrophysiological evaluation in canine cardiac Purkinje fibres reported as percent change Vmax at 10 uM at concentration range of 0.1-100 uM; Minimal (<10% decrease or increase in Vmax). In kind it is functional, organism-based. Conditions: Canis lupus familiaris, Purkinje fiber. The procedure, abridged: as §2

Experiment [20] is filed under the species Canis familiaris. Briefly: In vitro electrophysiological evaluation in canine cardiac ventricular muscle reported as maximum % change for functional refractory period (FRP); concentration at which it occurred is 10 uM. On the set-up: species or system Canis lupus familiaris, Muscle tissue. In outline: as §1
The species named for experiment [21] is Canis familiaris. Briefly: In vitro electrophysiological evaluation in canine cardiac ventricular muscle reported as % change for conduction time(CT) at 10 uM; Minimal (<10% decrease or increase in Vmax). In kind it is functional, Canis lupus familiaris, Muscle tissue. The procedure, abridged:
as §1

For experiment [22], the species on record is Canis familiaris. Kind of experiment: In vitro electrophysiological evaluation in canine cardiac ventricular muscle reported as maximum % change for conduction time(CT); Minimal (<10% decrease or increase in […]). The format is functional, Canis lupus familiaris, Muscle tissue. In outline:
as §1

For experiment [23], the species on record is Canis familiaris. Briefly: In vitro electrophysiological evaluation in canine cardiac Purkinje fibres reported as % change for action potential duration at 10 uM at 0.1-100 uM concentration range. The format is functional, Canis lupus familiaris, Purkinje fiber. The procedure, abridged: as §2
The species entered for experiment [24] is Canis familiaris. Kind of experiment: In vitro electrophysiological evaluation in canine cardiac ventricular muscle reported as % change for the functional refractory period (FRP) at 10 uM. On the set-up: species or system Canis lupus familiaris, Muscle tissue. The procedure, abridged:
as §1

Experiment [25] is filed under the species Canis familiaris. Kind of experiment: In vitro electrophysiological evaluation in canine cardiac Purkinje fibres reported as maximum percent change Vmax concentration range of 0.1-100 uM; Minimal (<10% decrease or increase in Vmax). In kind it is functional. Conditions: Canis lupus familiaris; Purkinje fiber. In outline: as §2

On to `Cl.O=C(CCC1C(=O)C2CCN1CC2)c1ccccc1` (stereo not given), for which the FRP in experiment [1] and in [9] was 12% in each case. Besides, the Vmax is less than 10% in [2], -36% in [3], less than 10% in experiment [4] and -52% in experiment [7]. The CT in experiment [5] was found to be 17%. Further, the APD95 was -16% in experiment [6], -14% in experiment [8], -3% in [10] and -1% in experiment [11].
For `CCOC(=O)C(CC1C(=O)C2CCN1CC2)C(=O)c1ccc(Cl)c([N+](=O)[O-])c1.Cl` (stereo not given), the FRP in experiment [1] is listed as 17%; in experiment [18], 20%. Besides, the Vmax in experiment [12] was less than 10%; in experiment [16] it was less than 10%; in experiment [17], -12%. In addition, the CT in experiment [13] and in [15] was less than 10% in each case. Also, the APD95 in [14] is -2% and -7%; in experiment [10], 0%; in experiment [11] it was -2%.
Regarding `Cl.O=C1C2CCN(CC2)C1CCCc1ccccc1` (stereo not given), the Vmax in [19] and in [25] was less than 10% each time. Further, the FRP in experiment [20] and in experiment [24] was 5% each time. For the same molecule, the CT in experiment [21] and in [22] was less than 10% each time. Moreover, the APD95 in experiment [14] is -38% and -35%; in [23], 1%; in experiment [10], -6%.

These data come from ChEMBL document CHEMBL1123566, “Synthesis and cardiac electrophysiological activity of 2- and 3-[(substituted phenyl)alkyl]quinuclidines. Structure-activity relationships” (1987).
